# In ChEMBL document CHEMBL1212911, “Identification of potent and selective amidobipyridyl inhibitors of protein kinase D” (J Med Chem, 2010):
# Active and inactive are the calls of the source. The rule behind the calls is not given here.
# Assays:
# Plasma = assay: Drug level in Dahl salt-sensitive rat plasma at 5 mg/kg, sc qd; conditions: in vivo
# [1] = biological target: Protein kinase C delta type (Homo sapiens) (UniProt Q05655); assay: Inhibition of human PKCdelta; conditions: concentration not given here
# How it was run: (§1)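 Selectivity screen run externally (Invitrogen SelectScreen). Percent inhibition measured at 1 μM compound, mean of 2 measurements.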
# [2] = biological target: Beta-1 adrenergic receptor (Homo sapiens, UniProt P08588); assay: Inhibition of beta-1 adrenoceptor
# [3] = biological target: Calcium/calmodulin-dependent protein kinase type 1D (Homo sapiens) (UniProt Q8IU85); assay: Inhibition of CaMK1delta; conditions: concentration not given here
# How it was run: as §1
# Pkd1 (Rattus norvegicus) = Pkd1 (Rattus norvegicus) (UniProt Q9ERV0); assay: Inhibition of PKD1 in rat ventricular myosyte assessed as inhibition of HDAC5 neuclear export
# How it was run: (§2)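 Neonatal rat ventricular myocytes infected with adenovirus encoding GFP-HDAC5 and plated on gelatin-coated wells. Cells exposed to compound and stimulated with PGF2α for 2 h, then fixed. Cytoplasmic versus nuclear GFP intensity quantified by high-content imaging.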
# [4] = biological target: T1, Serine/threonine-protein kinase D1 (Homo sapiens) (UniProt Q15139); assay: Inhibition of PKD1 autophosphorylation at 1 uM
# T1 sequence (whole entry): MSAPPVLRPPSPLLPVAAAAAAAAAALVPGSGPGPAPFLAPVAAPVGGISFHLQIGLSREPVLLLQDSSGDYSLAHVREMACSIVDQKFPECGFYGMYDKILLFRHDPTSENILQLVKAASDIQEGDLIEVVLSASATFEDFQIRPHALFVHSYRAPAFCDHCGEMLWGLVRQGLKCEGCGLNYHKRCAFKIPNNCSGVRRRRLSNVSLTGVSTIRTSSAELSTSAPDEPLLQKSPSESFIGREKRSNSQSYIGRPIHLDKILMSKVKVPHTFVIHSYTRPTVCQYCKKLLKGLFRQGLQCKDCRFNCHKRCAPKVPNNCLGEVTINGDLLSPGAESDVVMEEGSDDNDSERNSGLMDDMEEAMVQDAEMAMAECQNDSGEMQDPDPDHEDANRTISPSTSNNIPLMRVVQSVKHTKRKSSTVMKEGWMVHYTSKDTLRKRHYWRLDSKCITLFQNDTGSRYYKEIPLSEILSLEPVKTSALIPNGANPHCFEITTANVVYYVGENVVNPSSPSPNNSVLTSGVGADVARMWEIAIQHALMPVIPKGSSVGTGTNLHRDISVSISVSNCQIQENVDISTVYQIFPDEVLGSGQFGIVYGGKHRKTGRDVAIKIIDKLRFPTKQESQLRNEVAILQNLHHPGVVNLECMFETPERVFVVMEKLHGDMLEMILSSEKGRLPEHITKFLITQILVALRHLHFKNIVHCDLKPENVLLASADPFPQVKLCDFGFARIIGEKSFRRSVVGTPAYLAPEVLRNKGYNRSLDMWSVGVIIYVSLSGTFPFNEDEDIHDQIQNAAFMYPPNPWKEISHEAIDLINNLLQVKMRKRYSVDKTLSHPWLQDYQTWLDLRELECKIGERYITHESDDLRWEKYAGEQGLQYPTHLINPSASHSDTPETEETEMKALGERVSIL
# [5] = biological target: Calcium/calmodulin-dependent protein kinase type II subunit delta (Homo sapiens) (UniProt Q13557); assay: Inhibition of human CaMK2delta; conditions: concentration not given here
# How it was run: as §1
# [6] = biological target: G protein-coupled receptor kinase 5 (Homo sapiens) (UniProt P34947); assay: Inhibition of human GRK5; conditions: concentration not given here
# How it was run: as §1
# [7] = biological target: Calcium/calmodulin-dependent protein kinase type II subunit beta (Homo sapiens) (UniProt Q13554); assay: Inhibition of human CaMK2beta; conditions: concentration not given here
# How it was run: as §1
# Rattus norvegicus [8] = assay: Antihypertensive activity in thoracic aortic banded Sprague-Dawley rat assessed as inhibition of cardia hypertrophy at 5 mg/kg, sc; type: functional, organism-based; set-up: dose 5 mg/kg; conditions: Aorta
# How it was run: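 Rats fitted with an aortic occlusion cuff or given sham surgery. Dosed 5 mg/kg/day sc in acidified captisol, or vehicle, for 2 weeks. End-point cardiac performance assessed by ultrasound and hemodynamics by direct catheterization.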
# [9] = biological target: T2, Serine/threonine-protein kinase D1 (Homo sapiens, UniProt Q15139); assay: Inhibition of PKD1 assessed as inhibition of HDAC5 neuclear export
# T2 sequence (Q15139 whole entry): T1 sequence (whole entry)
# How it was run: as §2
# [10] = biological target: Serine/threonine-protein kinase MARK1 (Homo sapiens) (UniProt Q9P0L2); assay: Inhibition of human MARK1; conditions: concentration not given here
# How it was run: as §1
# [11] = biological target: T2, Serine/threonine-protein kinase D1; assay: Inhibition of PKD1 by TR-FRET assay
# How it was run: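 Full-length wild-type PKD1 expressed and purified from Sf9 cells, 0.2 μg/mL, in 35 mM Tris-HCl pH 7.5, 5 mM MgCl2, 0.02% Tween-20, 20 μM ATP, 1 mM DTT. Reaction started with 2 μM biotinylated syntide-2 and run 50 min at room temperature. Stopped with EDTA plus europium anti-rabbit IgG, anti-phospho-syntide-2 antibody and streptavidin-APC. LANCE TR-FRET 665/615 ratio read after 1 h. 11-point curves in triplicate gave IC50.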
# [12] = biological target: Serine/threonine-protein kinase MARK2 (Homo sapiens) (UniProt Q7KZI7); assay: Inhibition of human MARK2; conditions: concentration not given here
# How it was run: as §1
# [13] = Inhibition of PKC-mediated phosphorylation of Ser744/748
# [14] = Inhibition of alpha1 adrenoceptor
# [15] = biological target: T3, Calcium/calmodulin-dependent protein kinase type IV (Homo sapiens) (UniProt Q16566); assay: Inhibition of human CaMK4; conditions: concentration not given here
# T3 sequence (whole entry): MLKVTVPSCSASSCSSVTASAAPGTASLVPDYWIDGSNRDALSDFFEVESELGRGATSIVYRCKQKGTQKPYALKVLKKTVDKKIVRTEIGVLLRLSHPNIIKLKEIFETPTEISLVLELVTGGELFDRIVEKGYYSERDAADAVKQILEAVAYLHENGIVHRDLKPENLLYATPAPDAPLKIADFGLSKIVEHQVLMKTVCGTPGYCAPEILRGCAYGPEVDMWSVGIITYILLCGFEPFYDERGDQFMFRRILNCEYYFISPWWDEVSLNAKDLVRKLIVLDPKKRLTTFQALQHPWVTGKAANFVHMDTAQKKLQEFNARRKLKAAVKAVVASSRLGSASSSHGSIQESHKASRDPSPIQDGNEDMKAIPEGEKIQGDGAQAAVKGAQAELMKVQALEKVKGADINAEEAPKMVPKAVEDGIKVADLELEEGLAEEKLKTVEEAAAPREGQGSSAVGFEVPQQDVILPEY
# How it was run: as §1
# Rattus norvegicus [16] = assay: Ex vivo inhibition of PKD in PBMC isolated from Dahl salt-sensitive sc dosed rat assessed as inhibition of PMA-induced HDAC phosphorylation
# Rattus norvegicus [17] = species on record: Rattus norvegicus; assay: Inhibition of PMA-induced PKD autophosphorylation in Dahl salt-sensitive rat PBMC
# How it was run: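 Male Dahl salt-sensitive rats, 6–7 weeks old, were switched from a 0.49% to an 8.0% NaCl diet for 2 weeks. Dosing was daily sc (1.0 mL/kg) with vehicle (10% 1 N HCl/90% of 10% captisol, pH 4.6 buffer) or 0.5, 1.5 or 5 mg/kg compound. On day 14, PBMCs were isolated and stimulated with PMA. The read-out was PKD Ser916 autophosphorylation.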
# Sequence of Calcium/calmodulin-dependent protein kinase type 1D (Homo sapiens) (Q8IU85 whole entry, looked up): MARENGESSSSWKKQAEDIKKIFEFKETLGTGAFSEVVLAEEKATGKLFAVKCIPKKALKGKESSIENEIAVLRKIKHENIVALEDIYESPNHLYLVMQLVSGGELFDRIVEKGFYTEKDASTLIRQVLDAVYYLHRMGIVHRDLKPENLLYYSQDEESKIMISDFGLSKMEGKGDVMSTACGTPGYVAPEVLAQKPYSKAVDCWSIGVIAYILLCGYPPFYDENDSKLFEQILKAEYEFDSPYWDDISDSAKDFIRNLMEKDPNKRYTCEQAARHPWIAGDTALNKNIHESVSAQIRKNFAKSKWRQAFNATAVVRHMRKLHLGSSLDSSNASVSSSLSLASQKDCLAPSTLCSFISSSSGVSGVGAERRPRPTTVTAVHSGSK
# Sequence of Calcium/calmodulin-dependent protein kinase type II subunit beta (Homo sapiens) (Q13554 whole entry): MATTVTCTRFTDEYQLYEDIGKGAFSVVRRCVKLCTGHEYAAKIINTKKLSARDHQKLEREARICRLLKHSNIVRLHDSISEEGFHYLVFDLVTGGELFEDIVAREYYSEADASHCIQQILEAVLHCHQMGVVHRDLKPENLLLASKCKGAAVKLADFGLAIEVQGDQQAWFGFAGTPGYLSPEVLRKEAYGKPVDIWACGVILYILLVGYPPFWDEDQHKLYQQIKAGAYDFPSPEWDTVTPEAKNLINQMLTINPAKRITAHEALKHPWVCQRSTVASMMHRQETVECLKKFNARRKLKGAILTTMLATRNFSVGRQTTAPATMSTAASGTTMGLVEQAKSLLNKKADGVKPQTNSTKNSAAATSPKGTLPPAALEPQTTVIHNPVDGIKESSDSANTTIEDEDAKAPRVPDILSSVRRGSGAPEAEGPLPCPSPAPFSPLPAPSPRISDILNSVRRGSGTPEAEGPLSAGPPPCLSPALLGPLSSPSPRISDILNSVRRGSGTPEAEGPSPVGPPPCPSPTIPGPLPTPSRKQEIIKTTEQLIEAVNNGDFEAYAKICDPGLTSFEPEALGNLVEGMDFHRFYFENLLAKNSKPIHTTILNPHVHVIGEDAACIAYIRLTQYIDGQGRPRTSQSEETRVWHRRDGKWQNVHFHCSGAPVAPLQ
# Sequence of Protein kinase C delta type (Homo sapiens) (Q05655 whole entry, looked up): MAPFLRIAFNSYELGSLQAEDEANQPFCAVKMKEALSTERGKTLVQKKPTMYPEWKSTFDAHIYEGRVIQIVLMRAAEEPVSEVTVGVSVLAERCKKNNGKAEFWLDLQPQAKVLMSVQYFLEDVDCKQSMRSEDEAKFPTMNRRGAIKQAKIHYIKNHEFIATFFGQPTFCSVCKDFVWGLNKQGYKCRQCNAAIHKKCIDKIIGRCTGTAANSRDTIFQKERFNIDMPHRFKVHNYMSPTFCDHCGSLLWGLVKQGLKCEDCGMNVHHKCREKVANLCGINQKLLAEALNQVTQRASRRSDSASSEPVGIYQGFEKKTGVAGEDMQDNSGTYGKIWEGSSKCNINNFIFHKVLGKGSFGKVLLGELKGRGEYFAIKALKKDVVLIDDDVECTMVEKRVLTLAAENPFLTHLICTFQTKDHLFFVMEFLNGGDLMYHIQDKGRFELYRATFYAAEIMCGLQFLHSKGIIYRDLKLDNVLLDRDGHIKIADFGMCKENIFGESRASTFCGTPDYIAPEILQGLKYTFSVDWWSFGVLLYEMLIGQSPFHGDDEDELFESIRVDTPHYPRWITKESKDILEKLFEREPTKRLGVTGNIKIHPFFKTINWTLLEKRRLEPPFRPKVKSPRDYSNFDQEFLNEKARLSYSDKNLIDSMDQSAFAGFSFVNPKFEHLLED
# Sequence of Beta-1 adrenergic receptor (P08588 whole entry): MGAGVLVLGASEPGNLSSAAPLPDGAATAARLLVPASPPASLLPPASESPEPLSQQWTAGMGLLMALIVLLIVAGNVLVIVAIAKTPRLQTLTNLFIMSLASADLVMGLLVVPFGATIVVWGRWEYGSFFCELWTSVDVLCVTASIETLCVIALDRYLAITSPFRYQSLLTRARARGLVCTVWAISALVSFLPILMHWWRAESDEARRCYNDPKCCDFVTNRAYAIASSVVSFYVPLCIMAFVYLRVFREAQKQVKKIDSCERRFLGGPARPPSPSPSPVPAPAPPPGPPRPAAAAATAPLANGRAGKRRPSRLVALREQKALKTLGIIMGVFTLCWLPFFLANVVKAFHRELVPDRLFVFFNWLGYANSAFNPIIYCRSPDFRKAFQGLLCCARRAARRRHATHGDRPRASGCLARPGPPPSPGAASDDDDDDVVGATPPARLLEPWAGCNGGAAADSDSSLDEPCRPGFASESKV
# Sequence of Serine/threonine-protein kinase MARK1 (Homo sapiens) (Q9P0L2 whole entry, looked up): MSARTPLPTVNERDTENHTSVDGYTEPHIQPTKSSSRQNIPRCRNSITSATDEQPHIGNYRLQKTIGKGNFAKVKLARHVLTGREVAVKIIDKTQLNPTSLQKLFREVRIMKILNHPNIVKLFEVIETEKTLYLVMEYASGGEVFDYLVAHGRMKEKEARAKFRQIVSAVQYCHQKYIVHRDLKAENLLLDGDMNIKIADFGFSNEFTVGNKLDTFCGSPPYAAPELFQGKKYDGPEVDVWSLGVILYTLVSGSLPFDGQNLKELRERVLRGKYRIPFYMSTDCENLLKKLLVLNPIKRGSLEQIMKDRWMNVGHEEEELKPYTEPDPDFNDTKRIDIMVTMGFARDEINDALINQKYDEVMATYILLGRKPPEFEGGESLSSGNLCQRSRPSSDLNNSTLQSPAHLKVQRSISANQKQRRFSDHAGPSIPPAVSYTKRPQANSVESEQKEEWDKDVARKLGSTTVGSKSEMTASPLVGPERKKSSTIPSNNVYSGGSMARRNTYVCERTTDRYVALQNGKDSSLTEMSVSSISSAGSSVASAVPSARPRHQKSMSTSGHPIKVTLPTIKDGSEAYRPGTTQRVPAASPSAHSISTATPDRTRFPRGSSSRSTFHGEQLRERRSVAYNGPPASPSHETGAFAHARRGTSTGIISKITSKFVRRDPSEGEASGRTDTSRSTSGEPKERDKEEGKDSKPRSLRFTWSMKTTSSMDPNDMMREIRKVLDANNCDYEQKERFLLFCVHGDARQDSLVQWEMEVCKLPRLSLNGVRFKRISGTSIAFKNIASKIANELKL
# Sequence of Serine/threonine-protein kinase MARK2 (Homo sapiens) (Q7KZI7 whole entry): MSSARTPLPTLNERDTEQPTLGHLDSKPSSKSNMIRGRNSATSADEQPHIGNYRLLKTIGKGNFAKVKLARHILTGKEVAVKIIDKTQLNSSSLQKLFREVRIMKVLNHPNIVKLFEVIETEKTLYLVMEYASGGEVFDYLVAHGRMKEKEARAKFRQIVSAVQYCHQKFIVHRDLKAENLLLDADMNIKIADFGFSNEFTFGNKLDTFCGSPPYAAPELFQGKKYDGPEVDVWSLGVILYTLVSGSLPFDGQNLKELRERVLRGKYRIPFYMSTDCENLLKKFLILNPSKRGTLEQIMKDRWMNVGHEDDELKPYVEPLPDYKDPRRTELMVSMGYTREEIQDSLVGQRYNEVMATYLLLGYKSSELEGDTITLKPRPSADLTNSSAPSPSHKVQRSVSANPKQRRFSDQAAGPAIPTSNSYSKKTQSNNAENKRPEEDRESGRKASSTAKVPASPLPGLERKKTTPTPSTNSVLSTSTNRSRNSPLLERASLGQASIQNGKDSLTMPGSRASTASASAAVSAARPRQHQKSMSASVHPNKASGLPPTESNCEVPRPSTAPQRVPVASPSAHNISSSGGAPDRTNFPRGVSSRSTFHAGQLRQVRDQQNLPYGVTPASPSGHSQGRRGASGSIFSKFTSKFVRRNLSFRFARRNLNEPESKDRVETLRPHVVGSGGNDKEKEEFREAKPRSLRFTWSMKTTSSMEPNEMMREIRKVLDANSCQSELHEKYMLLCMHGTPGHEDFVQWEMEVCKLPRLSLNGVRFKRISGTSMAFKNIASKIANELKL
# Sequence of G protein-coupled receptor kinase 5 (Homo sapiens) (P34947 whole entry, looked up): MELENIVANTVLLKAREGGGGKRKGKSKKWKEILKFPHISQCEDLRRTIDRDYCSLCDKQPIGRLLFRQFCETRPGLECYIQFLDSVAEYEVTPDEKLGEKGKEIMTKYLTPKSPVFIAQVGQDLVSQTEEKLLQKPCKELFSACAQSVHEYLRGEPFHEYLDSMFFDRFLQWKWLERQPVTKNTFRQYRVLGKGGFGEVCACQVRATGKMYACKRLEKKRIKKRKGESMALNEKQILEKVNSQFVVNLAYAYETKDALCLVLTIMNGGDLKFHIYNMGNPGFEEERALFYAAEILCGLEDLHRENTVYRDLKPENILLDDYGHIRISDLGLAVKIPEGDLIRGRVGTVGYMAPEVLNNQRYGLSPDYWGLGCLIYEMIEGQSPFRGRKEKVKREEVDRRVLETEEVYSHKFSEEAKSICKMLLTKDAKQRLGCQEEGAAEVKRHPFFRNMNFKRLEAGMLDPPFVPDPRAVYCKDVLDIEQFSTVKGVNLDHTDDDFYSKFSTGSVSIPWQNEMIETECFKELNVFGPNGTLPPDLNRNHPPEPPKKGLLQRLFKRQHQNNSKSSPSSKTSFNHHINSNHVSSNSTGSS
# Sequence of Calcium/calmodulin-dependent protein kinase type II subunit delta (Homo sapiens) (Q13557 whole entry): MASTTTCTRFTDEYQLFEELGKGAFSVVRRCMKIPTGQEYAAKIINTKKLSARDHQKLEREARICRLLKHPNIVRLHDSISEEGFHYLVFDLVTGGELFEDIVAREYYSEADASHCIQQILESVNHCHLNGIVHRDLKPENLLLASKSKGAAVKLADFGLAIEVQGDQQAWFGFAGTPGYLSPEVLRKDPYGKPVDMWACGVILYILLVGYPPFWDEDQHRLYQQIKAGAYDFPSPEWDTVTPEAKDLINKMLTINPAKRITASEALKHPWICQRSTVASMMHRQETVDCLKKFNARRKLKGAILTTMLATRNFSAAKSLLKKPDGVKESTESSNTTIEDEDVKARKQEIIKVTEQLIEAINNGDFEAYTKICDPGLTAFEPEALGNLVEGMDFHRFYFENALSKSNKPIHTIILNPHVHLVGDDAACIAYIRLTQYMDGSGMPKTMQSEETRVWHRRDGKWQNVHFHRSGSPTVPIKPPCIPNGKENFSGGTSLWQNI
structure (smiles),measurement,setting,value
NC(=O)c1cc(-c2ccnc(NC3CCCCC3)c2)nc(N2CCNCC2)c1,concentration,Plasma,230 nM
same,inhibition,[1],22%
same,IC50,[2],8.3 µM
same,inhibition,[3],6%
same,inhibition,Pkd1 (Rattus norvegicus),Active
same,inhibition,[4],Active
same,inhibition,[5],26%
same,inhibition,[6],2%
same,inhibition,[7],3%
same,inhibition,Rattus norvegicus [8],inactive
same,EC50,[9],0.077 µM
same,inhibition,[10],24%
same,IC50,[11],0.001 µM
same,inhibition,[12],27%
same,inhibition,[13],inactive
same,IC50,[14],3 µM
same,inhibition,[15],1%
same,Activity,Rattus norvegicus [16],Active
same,inhibition,Rattus norvegicus [17],inactive
